Published values of several laboratories.
Compare with care: the assays were run in different laboratories.
Species: human

OC[C@H]1O[C@@H](c2ccc(Cl)c(Cc3ccc(O[C@H]4CCOC4)cc3)c2)[C@H](O)[C@@H](O)[C@@H]1O — renal clearance (urine; oral; 100 mg; single dose): 15 mL/min
Cn1cc(-c2cnc3cnn(S(=O)(=O)c4cnc5ccc(-c6cnn(C)c6)cn45)c3c2)cn1 — CL/F (plasma; oral; 300 mg; single dose, fasted, healthy volunteers): 12.8 L/h
COc1cc(C(=O)NC2CCN(C)CC2)c(F)cc1Nc1ncc(C(F)(F)F)c(Oc2cccc3c2C(=O)N(C)C3)n1 — CL/F (plasma; oral; 100 mg; multiple doses, once daily, patients): 10.4 L/h
OC[C@H]1O[C@@H](c2ccc(Cl)c(Cc3ccc(O[C@H]4CCOC4)cc3)c2)[C@H](O)[C@@H](O)[C@@H]1O — CL/F (plasma; oral; multiple doses, steady state): 8.99 L/h
CCNCCCNC/C=C\CNCCCNCC — clearance (plasma; intravenous; 50 mg; patients, infusion): 10500 mL/min
c1cnc2ccc(Nc3nc(NC4CC4)c4nc[nH]c4n3)cc2c1 — CL/F (plasma; oral; 400 mg/m²; patients): 115 L/h
Cc1ccc(C(=O)N(CCCN)[C@@H](c2oc3cc(Cl)ccc3c(=O)c2Cc2ccccc2)C(C)C)cc1 — clearance (plasma; intravenous; 8 mg/m²; single dose, patients, infusion): 23.1 mL/min
CS(=O)(=O)CCC#N — CL/F (plasma; oral; 300 mg; single dose, fasted): 0.217 mL/min/kg
